Activity calls are given as the source filed them.
Legend:
Mus musculus [1] = species on record: Mus musculus; experiment: Anticonvulsant activity in mouse assessed as protection against maximal electroshock-induced seizures; type: functional
[2] = Toxicity in mouse; type: organism-based; settings: in vivo
Outline: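 Toxicity in mice from the NINCDS screens, expressed as TD50: dose toxic in 50% of screens, in mg/kg.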

Mus musculus [3] = experiment: Anticonvulsant activity in mouse assessed as protection against subcutaneous pentylenetetrazole-induced seizures; type: functional; settings: sc
Outline: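 Mice screened in the NINCDS program for subcutaneous metrazole (pentylenetetrazole) seizure threshold (scMet) protection; ED50 taken as dose effective in 50% of test animals, in mg/kg.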

| Compound | Activity (Mus musculus [1]) | further results |
| --- | --- | --- |
| CC1(C)OC(=O)N(C(C)(C)C)C1=O | inactive |  |
| CCN(CC)CCN1C(=O)NC(C)(C)C1=O | inactive |  |
| CCN(CC)CCN1C(=O)NC(c2ccccc2)(c2ccccc2)C1=O |  | ED50 (Mus musculus [1]): 80 mg/kg |
| Cc1ccc(S(=O)(=O)N2C(=O)NC(C)(C)C2=O)cc1 | inactive |  |
| CC(=O)N1C(=O)N(C(C)(C)C)C(=O)C1(C)C |  | TD50 [2]: ≤ 30 mg/kg |
| CC1(C)NC(=O)N(C23CC4CC(CC(C4)C2)C3)C1=O | inactive |  |
| CCN(CC)CCN1C(=O)N(CCN(CC)CC)C(c2ccccc2)(c2ccccc2)C1=O | inactive |  |
| CN1C(=O)N(C(C)(C)C)C(=O)C1(C)C | inactive |  |
| CC1(C)NC(=O)N(C(C)(C)C)C1=O |  | ED50 (Mus musculus [3]): 130 mg/kg; TD50 [2]: 343 mg/kg |
